# Hits are enriched below; roughly 1.7% of the tested compounds scored in any of these assays.
# Scp1 inh: blocks human Scp-1 phosphatase activity | Q9GZU7 | Recombinant Scp1, phosphopeptide, malachite green phosphate absorbance | inhibition, % at 20 µM | 340,000 compounds, 0.88% hits | AID 493091;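 active means inhibition above about 50% at 20 µM, limit read from the data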;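 further: plate controls were DMSO wells with enzyme for no effect and wells lacking enzyme for full effect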
# Target sequence (Q9GZU7 76-261 limits assumed): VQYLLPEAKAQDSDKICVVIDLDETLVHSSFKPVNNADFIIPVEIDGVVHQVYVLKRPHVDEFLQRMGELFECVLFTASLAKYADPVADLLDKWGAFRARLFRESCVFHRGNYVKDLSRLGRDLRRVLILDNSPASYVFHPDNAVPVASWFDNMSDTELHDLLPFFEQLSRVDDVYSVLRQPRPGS
#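 Incubation: 45 min enzyme reaction at room temperature / System: truncated SCP-1 phosphatase (76-261aa) / Reagent: Phospho 17-mer peptide substrate / Buffer or medium: Acidic Tris acetate buffer with magnesium and detergent / Signal: absorbance at 630 nm / Doses: one concentration, 20 µM, with 1.0% DMSO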
# SUMO1-SIM PPI: alters human SUMO1 binding to SIM partners; P63165; SUMO1 binding to a labelled peptide, TR-FRET, 1 h; inhibition, % at 20 µM; 360,000 compounds, 0.33% hits; AID 602429; in the data active means inhibition above about 37%
# Target sequence (P63165 whole entry, looked up): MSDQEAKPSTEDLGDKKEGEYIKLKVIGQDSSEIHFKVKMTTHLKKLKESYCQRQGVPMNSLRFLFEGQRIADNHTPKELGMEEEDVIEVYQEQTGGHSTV
# LMPTP block: LMPTP (human) inhibition; P24666; 360,000 compounds, 0.22% hits; recombinant LMPTP-A, OMFP fluorogenic substrate, fluorescence intensity; AID 651560; inhibition, % at 20 µM;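 active means compounds that cut the enzyme signal by at least half of the control window in the single-dose screen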;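 further: plate controls were DMSO wells with enzyme plus substrate for no effect and substrate without enzyme for full effect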
#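 material = LMPTP-A | quantity = 0.625 nM enzyme | reagent = OMFP substrate, 400 µM final | buffer or medium = Bis-Tris pH 6.0, DTT, detergent | detection = endpoint fluorescence intensity from OMFP dephosphorylation | dosing = single 20 µM dose | read-out basis = % inhibition relative to no-enzyme and uninhibited control wells | control set = no-enzyme and uninhibited controls | timing = 50 min at room temperature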
# STEP block: inhibitors of human striatal-enriched phosphatase STEP; P54829; recombinant STEP, OMFP fluorogenic substrate, fluorescence; inhibition, % at 20 µM; 360,000 compounds, 0.25% hits; AID 588621;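 active means inhibition at 20 µM, scaled per plate between control wells, above about 37%, limit read from the data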;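 further: 0% = DMSO with enzyme and substrate and 100% = substrate only without enzyme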
#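 Test system: STEP tyrosine phosphatase / Reagent: OMFP at 25 µM / Doses: 20 µM, 1% DMSO / Read-out: percent inhibition scaled to no-enzyme and uninhibited-enzyme controls, plate-pattern corrected / Detection: FITC-channel fluorescence of OMFP product / Medium: Bis-Tris buffer pH 6.0, 2.5 mM DTT, 0.005% Tween 20 / Schedule: 20 min at room temperature, dark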
# DNMT1 inh: DNMT1 (human) enzyme inhibition. inhibition (reported as % activation of signal), % at 10 µM. DNMT1 molecular beacon, Hinp1I cleavage, fluorescence. P26358. 360,000 compounds, 0.83% hits; in the data active means inhibition above about 50%
# STEP inh conf: confirmation of human STEP phosphatase inhibitors; inhibition, % at 20 µM; shares compounds with STEP block; recombinant STEP, OMFP fluorogenic substrate, fluorescence; AID 623866; 520 compounds, 32% hits; call rule not given here;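 further: 0% = enzyme with substrate plus DMSO and 100% = substrate without enzyme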
# * hit, by the source's call; . = not tested or not shown.
SMILES,Scp1 inh,SUMO1-SIM PPI,LMPTP block,STEP block,DNMT1 inh,STEP inh conf
CC(C)CC(=O)Nc1ncc([N+](=O)[O-])s1,-6,-12,7,2,5,.
Cc1ccc(C(=O)Nc2ccc(C(=O)N/N=C/c3cccnc3)cc2)cc1,14,9,41,75*,6,-1
Oc1ccc(C(=S)N2CCN(Cc3ccccc3)CC2)cc1,3,6,1,62*,0,4
COc1ccccc1NS(=O)(=O)c1cc(NC(=S)NCCN2CCOCC2)ccc1N1CCOCC1,-5,3,0,91*,0,69*
COc1cc(Cl)cc(/C=N\NC(=O)c2ccc3c(c2)OCO3)c1O,.,24,21,52*,3,84*
CC(C)CCNC(=O)C1CCC(CNS(=O)(=O)c2ccc(Cl)cc2)CC1 (stereo unspecified),-7,0,-2,0,2,.
CNC(=S)Nc1ccccc1-c1ccccc1,-4,1,-2,41*,11,6
CC(C)c1ccc(OCC(=O)Nc2ccc3oc(=O)ccc3c2)cc1,-10,4,0,1,1,.
CCc1ccc(NC(=O)Cc2cn(C)c3ccccc23)cc1,-6,-1,5,44*,0,48*
Cc1ccc(S(=O)(=O)N2CC3C(=O)C[C@@H](c4ccccc4)N(S(=O)(=O)c4ccccc4Cl)C3CC2c2ccccc2)cc1 (stereo partly specified),.,-1,1,.,.,.
CC1CCN(c2c([N+](=O)[O-])c(=O)oc3ccccc23)CC1,-8,0,-1,53*,1,1
CC1(C(=O)NCCC#N)CCN1C(=O)c1ccccc1CCc1ccccc1 (stereo unspecified),.,7,-2,-2,3,.
CC(=O)Nc1cc(-c2cccnc2)cn2c(-c3cccc(C(F)(F)F)c3)cnc12,.,-13,1,2,3,.
Cc1cc(C)c(NC(=S)NCC2CCN(C(C)c3ccccc3)C2)c(C)c1 (stereo unspecified),-8,1,1,95*,-5,83*
Cc1csc(=O)n1CCC(=O)OCC(=O)NNC(=O)c1ccc(Cl)cc1,4,3,0,49*,-4,2
CCN1CCN(C(=S)c2ccc(-c3ccccc3)cc2)CC1,-1,-1,-1,42*,0,25
O=S(=O)(CCN1CCCCC1)CCS(=O)(=O)CCN1CCCCC1,-10,-9,-1,1,12,.
Cc1ccc(C(=O)N/N=C\c2ccc(OC(=O)c3cccc(F)c3)cc2)cn1,8,4,62*,82*,3,-5
CCC(=O)Nc1c(C#N)c2nc3ccccc3nc2n1-c1ccccc1C,-5,-17,0,2,-20,.
COc1ccc(NC(=O)CN(C)C(=O)CSc2ccc(Br)cc2)cc1,-12,-8,-8,-1,-3,.
COc1ccc(CC2(CO)CCN(Cc3ccc4nsnc4c3)CC2)cc1,-4,-23,0,1,-4,.
O=C(NCc1cccnc1)c1nc(-c2ccccc2)n(-c2ccccc2)n1,-7,-1,0,1,3,.
CCOc1ccc(C(=O)Nc2cc(-c3nc4ccccc4[nH]3)ccc2Cl)cc1[N+](=O)[O-],7,18,2,54*,-13,47*
COc1ccc(CNC(=O)C(NC(C)=O)C(=O)Nc2ccc(C(C)C)cc2)cc1 (stereo unspecified),19,0,0,-1,3,.
Cc1ccc(NC(=S)N(CCN(C)C)Cc2cccs2)c(C)c1,-9,0,-2,72*,1,42*
CCCc1cc(=O)n(-c2nc3ccccc3s2)[nH]1,-2,-2,0,-4,-2,.
O=C(Nc1nc(-c2ccc3c(c2)Cc2ccccc2-3)cs1)c1ccccc1,-2,-7,-1,47*,26,2
Cc1ccc(NC(=O)Cn2cncc2-c2ccc([N+](=O)[O-])cc2)cc1C,49,-6,32,48*,50,14
CCCn1c(=O)n(CC(=O)NCC2CCCO2)c(=O)c2c3c(sc21)COC(C)(C)C3 (stereo unspecified),-5,0,-1,0,0,.
